Test [1] can be described thus: Antiproliferative activity against human OCI-Ly2 cells measured after 72 hrs by calcein AM dye-based fluorescence assay. The format is functional. The essentials: (§1)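 Cells exposed in triplicate to six concentrations for 72 h; calcein AM added for 1 h, live-cell fluorescence read at 485/538 nm (ex/em). GI50 taken from dose-response curves.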
Test [2] in a line: Antiproliferative activity against human Mino cells measured after 72 hrs by calcein AM dye-based fluorescence assay. The format is functional. The essentials:
as §1

The target in test [3] is Cyclin-dependent kinase 2/cyclin E1 (Homo sapiens, UniProt P24941). Description: Inhibition of His-tagged CDK2/Cyclin-E1 (unknown origin) expressed in baculovirus infected Sf9 insect cells using histone H1 as substrate measured in presence of [gamma-33P]ATP. The format is cell-based.
For another test, the system named is HT. The test can be described thus: Antiproliferative activity against human HT cells measured after 72 hrs by calcein AM dye-based fluorescence assay. The format is functional. The essentials:
as §1

For orientation: GI50 means the concentration giving 50% growth inhibition. One may read the IC50 as the midpoint of a concentration-inhibition curve. With `CC(C)c1n[nH]c2c(NCc3ccc(-c4ccccn4)cc3)nc(SCCO)nc12`, the GI50 in test [1] is 50 nM; in test [2], 40 nM; in the test on HT it was 48 nM. Moreover, the IC50 in test [3] stood at 3 nM.

Turning to `CC(C)c1n[nH]c2c(NCc3ccc(-c4ccccn4)cc3)nc(SCC(C)(C)O)nc12`, the results for the GI50 (in test [1]; in test [2]; with HT) were 610 nM, 477 nM and 507 nM, respectively. Also, the IC50 in test [3] turned out to be 30 nM.

Take `CC(C)c1n[nH]c2c(NCc3ccc(-c4ccccn4)cc3)nc(SCC3CNC(=O)O3)nc12` (configuration not stated): the values for the GI50 (in test [1]; in test [2]; in the test with HT) were 53 nM, 69 nM and 80 nM, respectively. Further, the IC50 in test [3] was found to be 19 nM.

Regarding `CC(C)c1n[nH]c2c(NCc3ccc(-c4ccccn4)cc3)nc(SC[C@H](O)CN)nc12`, the GI50 in test [1] is 99 nM; in test [2] it was 51 nM; with HT, 63 nM. Besides, the IC50 in test [3] turned out to be 11 nM.

`CC(C)c1n[nH]c2c(NCc3ccc(-c4ccccn4)cc3)nc(SCC(N)CN)nc12` (configuration not stated): the GI50 was 780 nM in test [1], 770 nM in test [2] and 480 nM in the test on HT. Moreover, in test [3], the IC50 was found to be 12 nM.

Take `CC(C)c1n[nH]c2c(NCc3ccc(-c4ccccn4)cc3)nc(SCC(O)C(F)(F)F)nc12` (configuration not stated): the figures for the GI50 (in test [1]; in test [2]; in the test with HT) were 585 nM, 641 nM and 690 nM, respectively. The IC50 in test [3] was found to be 132 nM.

On to `COCSc1nc(NCc2ccc(-c3ccccn3)cc2)c2[nH]nc(C(C)C)c2n1`, for which the GI50 in test [1] was 285 nM; in test [2] it was 243 nM; in the test with HT it was 340 nM. Besides, in test [3], the IC50 was 59 nM.

For the compound `CC(C)c1n[nH]c2c(NCc3ccc(-c4ccccn4)cc3)nc(SC3CCCC3O)nc12` (configuration not stated), the GI50 in test [1] was 373 nM; in test [2], 450 nM; in the test on HT, 567 nM. Moreover, the IC50 in test [3] worked out at 52 nM.

In the case of `CC(C)c1n[nH]c2c(NCc3ccc(-c4ccccn4)cc3)nc(S)nc12`, the GI50 was 3240 nM in test [1], 2180 nM in test [2] and 2760 nM in the test on HT. Moreover, the IC50 in test [3] is 558 nM.

Regarding `CCC(O)CSc1nc(NCc2ccc(-c3ccccn3)cc2)c2[nH]nc(C(C)C)c2n1` (configuration not stated), the GI50 in test [1] was 280 nM; in test [2], 427 nM; in the test on HT it was 273 nM. Moreover, the IC50 in test [3] was determined as 39 nM.

As to `C=CC(=O)N1CCC[C@@H](n2nc(-c3ccc(Oc4ccccc4)cc3)c3c(N)ncnc32)C1` [IBRUTINIB], the GI50 was 18900 nM in test [1], 10700 nM in test [2] and 15900 nM in the test with HT.

On to `CSCCSc1nc(NCc2ccc(-c3ccccn3)cc2)c2[nH]nc(C(C)C)c2n1`, for which the GI50 is 668 nM in test [1], 773 nM in test [2] and 975 nM in the test with HT. In addition, the IC50 in test [3] was determined as 138 nM.

On to `CC(C)c1n[nH]c2c(NCc3ccc(-c4ccccn4)cc3)nc(SCCN(C)C)nc12`, for which the figures for the GI50 (in test [1]; in test [2]; in the test with HT) were 61 nM, 93 nM and 54 nM, respectively. In addition, in test [3], the IC50 worked out at 77 nM.

For `CC(C)c1n[nH]c2c(NCc3ccc(-c4ccccn4)cc3)nc(SC3CCCCC3O)nc12` (configuration not stated), the results for the GI50 (in test [1]; in test [2]; with HT) were 680 nM, 530 nM and 636 nM, respectively. In addition, the IC50 in test [3] was 134 nM.

As for `CSc1nc(NCc2ccc(-c3ccccn3)cc2)c2[nH]nc(C(C)C)c2n1`, the GI50 is 1210 nM in test [1], 1050 nM in test [2] and 783 nM with HT.

With `CC(C)c1n[nH]c2c(NCc3ccc(-c4ccccn4)cc3)nc(SCC(O)CO)nc12` (configuration not stated), the GI50 is 22 nM in test [1], 10 nM in test [2] and 21 nM with HT. The IC50 in test [3] was found to be 10 nM.

Take `CC(O)CSc1nc(NCc2ccc(-c3ccccn3)cc2)c2[nH]nc(C(C)C)c2n1` (configuration not stated): the GI50 was 152 nM in test [1], 81 nM in test [2] and 62 nM in the test with HT. Also, the IC50 in test [3] worked out at 12 nM.

For `CNCCSc1nc(NCc2ccc(-c3ccccn3)cc2)c2[nH]nc(C(C)C)c2n1`, the 50% growth inhibitory concentration (GI50) in test [1] is 92 nM; in test [2], 40 nM; with HT it was 56 nM. In addition, the IC50 in test [3] worked out at 13 nM.

On to `CC(C)c1n[nH]c2c(NCc3ccc(-c4ccccn4)cc3)nc(SC(C)C(C)O)nc12` (configuration not stated), for which the 50% growth inhibitory concentration (GI50) was 141 nM in test [1], 160 nM in test [2] and 190 nM in the test with HT. In addition, in test [3], the IC50 was found to be 3 nM.

As for `CC(C)c1n[nH]c2c(NCc3ccc(-c4ccccn4)cc3)nc(SC3CCCCC3N)nc12` (configuration not stated), the values for the GI50 (in test [1]; in test [2]; with HT) were 136 nM, 157 nM and 139 nM, respectively. In test [3], the IC50 worked out at 52 nM.

On to `CC(C)c1n[nH]c2c(NCc3ccc(-c4ccccn4)cc3)nc(SCCCN(C)C)nc12`, for which the concentration for 50% growth inhibition (GI50) in test [1] is 109 nM; in test [2] it was 76 nM; with HT, 105 nM. Further, the IC50 in test [3] was 99 nM.

As to `CC(C)c1n[nH]c2c(NCc3ccc(-c4ccccn4)cc3)nc(SCCC(N)=O)nc12`, the figures for the GI50 (in test [1]; in test [2]; in the test on HT) were 84 nM, 81 nM and 120 nM, respectively. Besides, the IC50 in test [3] is 19 nM.

For `CC(C)c1n[nH]c2c(NCc3ccc(-c4ccccn4)cc3)nc(SCC(C)(C)N)nc12`, the GI50 in test [1] was 100 nM; in test [2], 64 nM; in the test with HT, 85 nM. The IC50 in test [3] is 20 nM.

For `CC(C)c1n[nH]c2c(NCc3ccc(-c4ccccn4)cc3)nc(SCC(O)CN)nc12` (racemic), the GI50 was 55 nM in test [1], 64 nM in test [2] and 55 nM in the test on HT. For the same compound, the IC50 in test [3] was 31 nM.

With `CC(C)c1n[nH]c2c(NCc3ccc(-c4ccccn4)cc3)nc(SCC(N)=O)nc12`, the GI50 in test [1] was 163 nM; in test [2], 197 nM; in the test with HT, 192 nM. Moreover, in test [3], the IC50 worked out at 27 nM.

For `C=CCSc1nc(NCc2ccc(-c3ccccn3)cc2)c2[nH]nc(C(C)C)c2n1`, the GI50 in test [1] is 858 nM; in test [2] it was 923 nM; with HT, 1000 nM. The concentration for half-maximal inhibition (IC50) in test [3] was determined as 100 nM.

For the compound `CC(C)c1n[nH]c2c(NCc3ccc(-c4ccccn4)cc3)nc(SC(CO)C(C)C)nc12` (configuration not stated), the figures for the GI50 (in test [1]; in test [2]; in the test with HT) were 1000 nM, 1310 nM and 980 nM, respectively. The IC50 in test [3] was determined as 77 nM.

As for `CC(C)c1n[nH]c2c(NCc3ccc(-c4ccccn4)cc3)nc(SCC(O)CN3CCNCC3)nc12` (configuration not stated), the values for the GI50 (in test [1]; in test [2]; in the test on HT) were 435 nM, 767 nM and 332 nM, respectively. In test [3], the IC50 turned out to be 171 nM.

On to `CC(C)c1n[nH]c2c(NCc3ccc(-c4ccccn4)cc3)nc(SCC(O)CN3CCOCC3)nc12` (configuration not stated), for which the GI50 in test [1] was 200 nM; in test [2], 243 nM; with HT, 200 nM. Further, in test [3], the IC50 was determined as 156 nM.

With `CC(=O)NCCSc1nc(NCc2ccc(-c3ccccn3)cc2)c2[nH]nc(C(C)C)c2n1`, the GI50 is 54 nM in test [1], 42 nM in test [2] and 71 nM in the test with HT. Moreover, the half-maximal inhibitory concentration (IC50) in test [3] was found to be 41 nM.

`CC(C)c1n[nH]c2c(NCc3ccc(-c4ccccn4)cc3)nc(SCCCN)nc12`: the GI50 in test [1] is 151 nM; in test [2] it was 156 nM; with HT, 120 nM. Moreover, in test [3], the IC50 was 22 nM.

(Values after ChEMBL document CHEMBL4385606, “3,5,7-Substituted Pyrazolo[4,3- d]pyrimidine Inhibitors of Cyclin-Dependent Kinases and Their Evaluation in Lymphoma Models” (J Med Chem, 2019).)
